The structures appear in SMILES notation. The source made the active and inactive calls. The calls are words filed in the database; no cut-off is given here.

Results on 24 compounds are retold here after ChEMBL document CHEMBL4334499, “SAR Exploration of Tight-Binding Inhibitors of Influenza Virus PA Endonuclease” (J Med Chem, 2019).

The target in series [1] is Polymerase acidic protein (Influenza A virus (A/Puerto Rico/8/1934(H1N1)), UniProt P03433). Briefly: Inhibition of Influenza A virus RNA-dependent RNA polymerase PA N-terminal endonuclease using [6-FAM]AATCGCAGGCAGCACTC[TAM] substrate and measured over 45 mins by fluorescence based assay.
Series [2] addresses Polymerase acidic protein (Influenza A virus (A/Puerto Rico/8/1934(H1N1))) (UniProt P03433).
For series [3], the target named is Methionine aminopeptidase 2 (Homo sapiens) (UniProt P50579). Briefly: Inhibition of recombinant human MetAP2 at 200 uM using Met-AMC as fluorogenic substrate by fluorescence assay.
Methionine aminopeptidase 2 (Homo sapiens), sequence (P50579 2-478 limits assumed): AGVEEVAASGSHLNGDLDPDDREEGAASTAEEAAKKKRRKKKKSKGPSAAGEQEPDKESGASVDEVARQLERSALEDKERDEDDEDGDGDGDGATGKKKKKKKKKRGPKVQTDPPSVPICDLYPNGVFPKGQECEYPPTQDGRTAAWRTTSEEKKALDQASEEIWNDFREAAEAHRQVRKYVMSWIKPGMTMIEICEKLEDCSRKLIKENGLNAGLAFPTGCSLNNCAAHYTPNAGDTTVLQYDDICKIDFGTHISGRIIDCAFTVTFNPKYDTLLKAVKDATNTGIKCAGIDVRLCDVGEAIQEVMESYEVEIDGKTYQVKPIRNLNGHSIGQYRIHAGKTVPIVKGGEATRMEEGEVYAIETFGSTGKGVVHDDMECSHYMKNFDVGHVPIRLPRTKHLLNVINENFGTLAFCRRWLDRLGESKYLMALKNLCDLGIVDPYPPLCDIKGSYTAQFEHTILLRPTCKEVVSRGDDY
The target of series [4] is T1, Arginase-1 (Homo sapiens) (UniProt P05089).
T1 sequence (whole entry): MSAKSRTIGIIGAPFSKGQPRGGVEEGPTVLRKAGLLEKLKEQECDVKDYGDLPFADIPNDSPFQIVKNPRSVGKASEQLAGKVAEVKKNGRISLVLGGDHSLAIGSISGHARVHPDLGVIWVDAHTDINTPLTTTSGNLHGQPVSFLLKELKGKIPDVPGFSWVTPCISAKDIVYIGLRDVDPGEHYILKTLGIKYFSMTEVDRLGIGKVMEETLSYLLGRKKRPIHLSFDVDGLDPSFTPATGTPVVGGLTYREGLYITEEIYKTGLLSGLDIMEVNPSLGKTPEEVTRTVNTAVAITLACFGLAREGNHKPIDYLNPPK
Briefly: Inhibition of human Arg1 at 200 uM using thio-arginine substrate incubated for 30 mins by Ellman's reagent based assay. A general note: DTNB colorimetry detects thiols as they appear.

Series [5] concerns the target Carbonic anhydrase 2 (Homo sapiens) (UniProt P00918). Briefly: Inhibition of recombinant human CA2 expressed in Escherichia coli BL21 at 200 uM incubated for 15 mins using p-Nitrophenyl acetate substrate.
The target of series [6] is Macrophage metalloelastase (Homo sapiens) (UniProt P39900). Briefly: Inhibition of human recombinant MMP12 at 200 uM incubated for 15 mins using OmniMMP fluorogenic substrate by fluorescence based assay.
Macrophage metalloelastase (Homo sapiens), sequence (P39900 106-470 limits assumed): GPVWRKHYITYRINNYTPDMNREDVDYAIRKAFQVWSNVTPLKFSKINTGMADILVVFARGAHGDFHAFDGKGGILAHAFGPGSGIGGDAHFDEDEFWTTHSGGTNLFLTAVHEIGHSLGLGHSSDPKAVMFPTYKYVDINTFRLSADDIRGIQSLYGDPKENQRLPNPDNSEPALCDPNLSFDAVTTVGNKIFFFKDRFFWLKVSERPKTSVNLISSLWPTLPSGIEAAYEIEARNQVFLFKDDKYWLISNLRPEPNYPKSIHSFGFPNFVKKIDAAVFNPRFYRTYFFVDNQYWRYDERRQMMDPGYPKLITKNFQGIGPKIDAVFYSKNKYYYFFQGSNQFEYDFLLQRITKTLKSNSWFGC
The nature of series [7]: Antiviral activity against Influenza A virus (A/California/04/2009(H1N1)) ATCC VR-1737 infected in MDCK cells assessed as reduction in virus-induced cytopathic effect incubated for 48 hrs by Cell-titer-Glo luminescence assay. The note with it: ATCC VR-1737, MDCK. It counts as functional, cell-based. Summed up: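 MDCK cells at 80% confluence were exposed to virus plus a range of inhibitor concentrations for 48 h at 37 °C, 5% CO2. CPE and cell viability were then read by CellTiter-Glo luminescence.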
In general terms: Protection from cytopathic effect is a common read-out in antiviral testing.

A short description of series [8]: Cytotoxicity in MDCK cells assessed as reduction in cell viability incubated for 12 hrs by MTT assay. Type of series: cell-based, Canis lupus familiaris. The note with it: dog. In general terms: Tetrazolium dyes change colour on reduction, which living cells bring about.
Series [9] can be described thus: Cytotoxicity in mouse NIH/3T3 cells assessed as reduction in cell viability incubated for 12 hrs by MTT assay. Type of series: cell-based, NIH3T3.
A short description of series [10]: Selectivity index, ratio of CC50 for cytotoxicity in MDCK cells assessed as reduction in cell viability incubated for 12 hrs by MTT assay to EC50 for antiviral activity against Influenza A virus (A/California/04/2009(H1N1)) ATCC VR-1737 infected in MDCK cells assessed as reduction in virus-induced cytopathic effect incubated for 48 hrs by Cell-titer-Glo luminescence assay. Particulars: dog, read-out: Ratio CC50/EC50. Type of series: toxicity, cell-based.

A short description of series [11]: Selectivity index, ratio of CC50 for cytotoxicity in mouse NIH/3T3 cells assessed as reduction in cell viability incubated for 12 hrs by MTT assay to EC50 for antiviral activity against Influenza A virus (A/California/04/2009(H1N1)) ATCC VR-1737 infected in MDCK cells assessed as reduction in virus-induced cytopathic effect incubated for 48 hrs by Cell-titer-Glo luminescence assay. Particulars: read-out: Ratio CC50/EC50. Type of series: toxicity, cell-based.

For `CCc1ccccc1-c1cc(=O)c(O)c(C(=O)O)[nH]1`, the IC50 in series [1] (read-out: IC50) and in series [1] (read-out: pIC50 (converted)) was less than 2 nM in each case. Further, the ΔTm in series [2] stood at 13.1 °C.
Consider `O=C(O)c1[nH]c(-c2ccc(-c3nnn[nH]3)cc2C(F)(F)F)cc(=O)c1O`, for which the inhibition entry in [3], in series [4], in series [5] and in series [6] was “inactive” in each case. In addition, the IC50 in [1] (read-out: IC50) was 47 nM; in series [1] (read-out: pIC50 (converted)) it was 0.0501 nM. The half-maximal effective concentration (EC50) in series [7] came out at 11500 nM. Moreover, the cytotoxic concentration (CC50) at 12 h in [8] and in series [9] was more than 800000 nM throughout. For the same compound, the selectivity ratio at 12 h in series [10] and in [11] was 35 to 75 throughout. In addition, the thermal shift (ΔTm) in [2] worked out at 17.8 °C.
Consider `O=C(O)c1[nH]c(-c2ccc(Oc3ccccc3)cc2)cc(=O)c1O`, for which the IC50 in series [1] (read-out: IC50) is 25 nM. Besides, in series [2], the thermal shift (ΔTm) was 8.1 °C.
The corresponding values for `O=C(O)c1cccc(-c2cc(=O)c(O)c(C(=O)O)[nH]2)c1` are 2.3 nM and 11.7 °C.
The corresponding values for `Cc1ccc(-c2cc(=O)c(O)c(C(=O)O)[nH]2)cc1` are 7.2 nM and 10.3 °C.
`O=C(O)c1[nH]c(-c2ccc(-c3nnn[nH]3)cc2)cc(=O)c1O`: the IC50 in series [1] (read-out: IC50) and in [1] (read-out: pIC50 (converted)) was less than 2 nM in each case. Besides, the EC50 in series [7] was found to be 7700 nM. Besides, the CC50 at 12 h in series [8] and in [9] was more than 800000 nM in each case. Besides, the selectivity ratio at 12 h in [10] and in series [11] was more than 100 each time. The ΔTm in [2] was found to be 14.1 °C.
Turning to `O=C(O)/C(O)=C/C(=O)C1(Cc2ccc(Cl)cc2)CCN(Cc2ccccc2)CC1`, the EC50 in series [7] is 7400 nM. Further, the cytotoxic concentration (CC50) at 12 h in series [8] and in series [9] was more than 800000 nM in each case. Moreover, the selectivity ratio at 12 h in series [10] and in [11] was 35 to 75 in each case.
For `O=C1c2c(O)c(=O)ccn2N([C@@H]2c3ccccc3SCc3c2ccc(F)c3F)[C@@H]2COCCN12` [BALOXAVIR], the concentration giving a half-maximal response (EC50) in series [7] came out at 2200 nM. In addition, the CC50 at 12 h was 20000 nM in [8] and more than 800000 nM in series [9].
In the case of `Cc1cc(-c2noc(=O)[nH]2)ccc1-c1cc(=O)c(O)c(C(=O)O)[nH]1`, the inhibition result in [3], in [4], in series [5] and in [6] was “inactive” throughout. The IC50 in series [1] (read-out: IC50) is 120 nM; in series [1] (read-out: pIC50 (converted)), 0.126 nM. In addition, the thermal shift (ΔTm) in series [2] stood at 16.3 °C.
On to `O=C(O)c1[nH]c(-c2cccc(Oc3ccccc3)c2)cc(=O)c1O`, for which the IC50 in series [1] (read-out: IC50) stood at 14 nM. Also, in series [2], the thermal shift (ΔTm) came to 9 °C.
On the same counts, the results for `CC(C)c1cccc(-c2cc(=O)c(O)c(C(=O)O)[nH]2)c1` are 6.3 nM and 10.1 °C.
In the case of `Cc1cccc(-c2cc(=O)c(O)c(C(=O)O)[nH]2)c1`, the IC50 in series [1] (read-out: IC50) is 4.8 nM. Also, the ΔTm in series [2] was found to be 10.7 °C.
As to `COc1ccccc1-c1cc(=O)c(O)c(C(=O)O)[nH]1`, the IC50 in series [1] (read-out: IC50) worked out at 2.3 nM. In addition, the shift in melting temperature (ΔTm) in series [2] came out at 11.9 °C.
On to `Cc1cc(-c2nnn[nH]2)ccc1-c1cc(=O)c(O)c(C(=O)O)[nH]1`, for which the inhibition in series [3] is 44%. The IC50 in series [1] (read-out: IC50) is 110 nM; in [1] (read-out: pIC50 (converted)) it was 0.1 nM. In addition, the inhibition result in [4], in [5] and in series [6] was “inactive” each time. Also, in [7], the EC50 was 21300 nM. The CC50 at 12 h in [8] and in series [9] was more than 800000 nM in each case. For the same compound, the selectivity ratio at 12 h in series [10] and in series [11] was 35 to 75 in each case. In addition, the thermal shift (ΔTm) in series [2] was found to be 16.5 °C.
Turning to `O=C(O)c1ccc(-c2cc(=O)c(O)c(C(=O)O)[nH]2)cc1`, the IC50 in [1] (read-out: IC50) and in [1] (read-out: pIC50 (converted)) was less than 2 nM throughout. The shift in melting temperature (ΔTm) in series [2] was determined as 11.9 °C.
Consider `O=C(O)c1[nH]c(-c2ccccc2)cc(=O)c1O`, for which, in series [1] (read-out: IC50), the IC50 was found to be 5.6 nM. Further, in series [2], the thermal shift (ΔTm) turned out to be 8.5 °C.
As to `O=C(O)c1[nH]c(-c2cccc(-c3nnn[nH]3)c2)cc(=O)c1O`, the IC50 in series [1] (read-out: IC50) and in [1] (read-out: pIC50 (converted)) was less than 2 nM each time. Moreover, the ΔTm in series [2] stood at 12.9 °C.
In the case of `O=C(O)c1[nH]c(-c2ccccc2Oc2ccccc2)cc(=O)c1O`, the IC50 in [1] (read-out: IC50) amounted to 6 nM. For the same compound, in series [2], the ΔTm worked out at 10.4 °C.
In the case of `O=C(O)c1[nH]c(-c2ccccc2C(F)(F)F)cc(=O)c1O`, the IC50 in series [1] (read-out: IC50) and in series [1] (read-out: pIC50 (converted)) was less than 2 nM in each case. In addition, the 50% effective concentration (EC50) in series [7] is 10400 nM. Also, the half-maximal cytotoxic concentration (CC50) at 12 h in series [8] and in [9] was more than 800000 nM in each case. The selectivity ratio at 12 h in series [10] and in series [11] was 35 to 75 each time. Moreover, the shift in melting temperature (ΔTm) in series [2] is 13.3 °C.
In the case of `CC(C)c1ccccc1-c1cc(=O)c(O)c(C(=O)O)[nH]1`, the IC50 in series [1] (read-out: IC50) was found to be 3.2 nM. Besides, in [2], the ΔTm came out at 11.6 °C.
Consider `Cc1cc(=O)c(O)c(C(=O)O)[nH]1`, for which the ΔTm in series [2] was 11.1 °C.
`Cc1cc(C(=O)O)ccc1-c1cc(=O)c(O)c(C(=O)O)[nH]1`: the IC50 in [1] (read-out: IC50) was 230 nM; in series [1] (read-out: pIC50 (converted)) it was 0.251 nM. Also, in series [2], the shift in melting temperature (ΔTm) stood at 15.3 °C.
With `Cc1ccccc1-c1cc(=O)c(O)c(C(=O)O)[nH]1`, in series [2], the ΔTm came out at 13.2 °C.
For the compound `CSc1ccccc1-c1cc(=O)c(O)c(C(=O)O)[nH]1`, the IC50 in [1] (read-out: IC50) was found to be 3.2 nM. Further, the shift in melting temperature (ΔTm) in series [2] was 11.8 °C.

By ΔTm is commonly meant the shift of the melting midpoint relative to a reference. By inhibition is commonly meant the share of the control response that was lost under treatment. A word on the EC50: it is the concentration that produces a half-maximal response. The term CC50 denotes the concentration giving 50% cytotoxicity.
